bIAP act: intestinal alkaline phosphatase (bovine) activation; purified bovine IAP, CDP-star luminescence, 30 min; stronger effect = higher value; fold of DMSO-control signal, blank-subtracted; activation factor at 20 µM; actives 0.17% (n = 200,000); AID 1016;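 active = activation factor of 2 or more at 20 µM, a signal rise over negative controls twice the positive control's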
hIAP act: human IAP activation; AID 2524; purified human IAP, CDP-Star luminescence, 30 min; stronger effect = higher value; 1 = vehicle-only enzyme, 0 = enzyme-free background; actives 0.16% (n = 330,000); activation factor at 10 µM; P09923;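 active = activation factor of the enzyme at least 2-fold when tested at 20 µM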
Target sequence (P09923 whole entry, looked up): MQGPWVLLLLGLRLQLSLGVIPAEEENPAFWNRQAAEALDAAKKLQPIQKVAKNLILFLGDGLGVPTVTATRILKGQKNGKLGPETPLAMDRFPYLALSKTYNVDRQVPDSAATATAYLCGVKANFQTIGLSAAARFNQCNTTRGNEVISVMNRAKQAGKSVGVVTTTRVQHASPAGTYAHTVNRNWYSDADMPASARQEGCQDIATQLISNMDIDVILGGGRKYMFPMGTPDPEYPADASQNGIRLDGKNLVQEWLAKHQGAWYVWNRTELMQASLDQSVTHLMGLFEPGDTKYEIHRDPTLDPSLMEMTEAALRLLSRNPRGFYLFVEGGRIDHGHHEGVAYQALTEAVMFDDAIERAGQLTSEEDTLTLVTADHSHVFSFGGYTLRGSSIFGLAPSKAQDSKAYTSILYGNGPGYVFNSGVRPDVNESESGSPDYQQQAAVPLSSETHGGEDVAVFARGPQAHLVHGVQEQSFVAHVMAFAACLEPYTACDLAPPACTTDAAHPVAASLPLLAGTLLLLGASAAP
mIAP block: mouse IAP inhibition | inhibition, % at 10 µM | AID 2806 | purified mouse IAP, CDP-Star luminescence, 30 min | actives 0.2% (n = 330,000);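 active = inhibition of at least 40% at 10 µM in the primary screen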;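 also: plate controls were DMSO with enzyme for no effect and no enzyme wells for full effect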
hIAP block: human IAP inhibition; inhibition, % at 10 µM; purified IAP, CDP-Star luminescence, 30 min; actives 0.12% (n = 330,000); P09923; AID 2544;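 active = inhibition reaching a set limit with compound at 10 µM in the primary screen, cut at about 35% in these data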;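 also: plate controls were DMSO wells with enzyme for no effect and no-enzyme buffer wells for full effect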
mIAP activ: mouse IAP activation; activation factor at 10 µM; AID 2805; actives 0.24% (n = 330,000); muIAP, CDP-Star luminescence, 30 min; stronger effect = higher value; 1 = vehicle-only enzyme signal, 0 = enzyme-free wells;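 active = activation factor of at least 2 at 20 µM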
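Assay system: mouse IAP enzyme; Reagent: CDP-Star chemiluminescent phosphatase substrate; Compound: DMSO-dissolved test compounds; Incubation: 30 min, room temperature; Technique: luminescence from enzymatic CDP-Star hydrolysis; Controls: DMSO-only wells and no-enzyme negative control.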
bIAP inh: blocks bovine intestinal alkaline phosphatase activity | purified bovine IAP, CDP-star luminescence, 30 min | inhibition, % at 20 µM | 190,000 tested, under 10 active;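 active = over 50% inhibition of intestinal alkaline phosphatase at 20 µM in the single-dose screen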
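Assay system: bovine IAP enzyme; medium: DEA buffer 100 mM, pH 9.8, with MgCl2 1.0 mM, ZnCl2 0.02 mM; doses: 20 µM single dose; incubation: enzyme reaction for 30 min at room temperature; detection: CDP-star luminescence signal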
Active calls of the source: *; nt = no result given. Hits are enriched below; roughly 0.72% of the tested compounds scored in any of these assays.

SMILES	bIAP act	hIAP act	mIAP block	hIAP block	mIAP activ	bIAP inh
Fc1ccc(N2CCN(Cc3c[nH]c4ccccc34)CC2)cc1	nt	0.616	-1.3	38.4*	1.01	nt
Cn1cnnc1SCC(=O)N1CCC(Cc2ccccc2)CC1	2.4*	1.14	-19.6	-13.8	1.2	-139.8
COc1ccc(CCN2CCCn3c2nc2c3c(=O)n(C)c(=O)n2C)cc1OC	nt	1.09	9.8	-9.4	0.902	nt
COC(=O)C1=CNC=C(C(=O)OC)C1c1ccc(C(=O)OC)cc1	1.2	1.32	-12.3	-32.1	1.12	-24.5
O=C(NCCCn1ccnc1)c1cn(-c2ccccc2)nc1-c1ccc(F)cc1	2.2*	1.21	-28.3	-20.8	1.28	-115.1
O=C(CNC(=S)N(CCCN1CCOCC1)Cc1cccs1)NCCCN1CCOCC1	1.1	0.951	15.3	4.9	0.847	-9.8
C[C@@H](C(=O)Nc1ccc2ccccc2c1)[C@H]1C[C@]1(C)[C@H](NC(=O)OCc1ccccc1)c1ccccc1	0.9	1.02	-49.5	-2.3	1.5	8.3
CCOC1=C/C(=C/c2c(N)n3nc(CC(=O)N4CCCCC4)sc3nc2=O)C=CC1=O	nt	0.779	9.9	22.1	0.901	nt
Cc1cc(C)n(C(=O)CCC(=O)NCc2ccccc2)n1	1	0.891	56.0*	10.9	0.44	0.9
O=C(Nc1ccc(N2CCOCC2)cc1)c1ccc2nc(-c3ccco3)c(-c3ccco3)nc2c1	0.9	1.18	7.9	-18.3	0.921	14.2
CCCc1ccc(C(C)NC(=S)NC2CCCCC2)cc1 (stereo unspecified)	nt	1.63	-130.5	-62.9	2.31*	nt
Cc1nc2c(-c3ccccc3)cnn2c(N)c1-c1ccccc1	nt	1.05	2.9	-5.1	0.971	nt
N#Cc1c(NCCN)nc(NCc2ccccc2)c2c1CCN(Cc1ccccc1)C2	3*	nt	nt	nt	nt	-195.4
COc1cccc(NC(=O)Nc2ccncc2)c1	1.1	1.21	6.6	-20.8	0.934	-5.6
CCn1c(C(O)c2ccc3c(c2)OCO3)nc2ccccc21 (stereo unspecified)	2.5*	0.908	-2.5	9.2	1.02	-153.5
CCCSc1nnc(NC(=O)CSc2sc3c(O)cc(=O)[nH]c3c2C#N)s1	nt	0.964	33.1	3.6	0.669	nt
Cc1ccc2cc(C(c3nnnn3Cc3ccccc3)N3CCc4ccccc43)c(=O)[nH]c2c1 (stereo unspecified)	0.9	1.05	8.0	-5.3	0.92	5.7
CN(C)S(=O)(=O)c1cccc(NC(=O)c2ccccc2OCc2ccc(F)cc2)c1	nt	0.92	2.8	8.0	0.972	nt
O=C(c1ccc(Cl)cc1)N(Cc1cccs1)C1CCS(=O)(=O)C1 (stereo unspecified)	1	1.01	-1.4	-1.5	1.01	1.3
COC(=O)/C=C1\S/C(=N/NC(=O)c2ccccc2)NC1=O	1.2	1.3	15.5	-29.8	0.845	-24.3
CC(=O)Nc1cccc(N(C)S(C)(=O)=O)c1	0.9	1.16	-6.3	-16.4	1.06	8.1
C[C@@H]1C=C[C@](Cc2ccccc2)(C(=O)NCCc2c[nH]c3ccccc23)N1C(=O)c1ccccc1	2.1*	0.933	-27.5	6.7	1.27	-111.0
O=C(O)CCCCCn1c(O)c(C=C2N=c3ccccc3=N2)sc1=S	0.8	1.3	40.1*	-30.2	0.599	24.4
CCOc1cc(/C=C2/N=C(C)C(C(=O)OC)=C2O)ccc1O	0.4	0.832	42.2*	16.8	0.578	nt
c1ccc2[nH]c(SCc3cn4ccccc4n3)nc2c1	1.4	1.46	-6.0	-46.0	1.06	-40.9
SMILES	bIAP act	hIAP act	mIAP block	hIAP block	mIAP activ	bIAP inh
O=C(O)c1ccc2c(c1)C(=O)N(c1ccc(Nc3ccccc3)cc1)C2=O	nt	0.99	2.2	1.0	0.978	nt
O=C(/C=C/c1ccc(Cl)cc1Cl)OCC(=O)N1CCCC1	nt	0.958	-0.1	4.2	1	nt
O=C(CNc1ccc(F)cc1Cl)Nc1cccc(S(=O)(=O)N2CCCCC2)c1	nt	1.14	-89.4	-14.2	1.89	nt
Fc1ccc(CNC(=S)Nc2cccc(C(F)(F)F)c2)cc1	1	1.18	-162.1	-18.1	2.62*	2.5
CC(NC(=O)Nc1ccc(Cl)cc1)C(c1cccs1)N1CCOCC1 (stereo unspecified)	1.2	1.19	-137.4	-19.4	2.37*	-20.1
CCCCCCCCC(=O)NC(NC(=S)N1CCOCC1)C(Cl)(Cl)Cl (stereo unspecified)	1	1.73	-235.6	-73.1	3.36*	4.9
CCOC(=O)c1c(N)sc(=S)c2c1CCC2	0.9	0.962	41.1*	3.8	0.589	5.6
COc1ccc(C(=O)COC(=O)C(CCSC)NC(=O)COc2ccccc2)cc1 (stereo unspecified)	nt	0.995	2.1	0.5	0.979	nt
Cc1ccc(S(=O)(=O)N2CCOCC2)cc1C(=O)OCC(=O)NC1CCCC1	nt	1.04	-14.8	-4.0	1.15	nt
C[C@H](CO)N1C[C@H](C)[C@@H](CN(C)S(=O)(=O)c2cccs2)Oc2c(NC(=O)Nc3ccc4c(c3)OCO4)cccc2C1=O	nt	0.957	-15.5	4.3	1.16	nt
COC(=O)c1cccc(NC(=O)Nc2ccc(Cl)c(Cl)c2)c1	0.9	0.995	-204.5	0.5	3.04*	10.5
COc1ccc(CNC(=O)Nc2cccc3ccccc23)cc1	1.2	0.95	-105.5	5.0	2.06*	-21.0
C1CCC(c2nn3c(-c4n[nH]c5c4CCC5)nnc3s2)CC1	4.3*	1.01	1.8	-0.8	0.982	-334.4
CCCCNC(=O)CSc1nc2cc3c(cc2c(=O)n1CCC(=O)NCCc1ccc(OC)c(OC)c1)OCO3	2*	1.34	-54.5	-34.4	1.54	-101.0
Cc1cc(C)c(NC(=O)CNC(=O)[C@@H]2CCCN2C(=O)c2cccs2)c(C)c1	nt	0.985	-8.2	1.5	1.08	nt
Cc1ccc(/C=c2\sc3nc(-c4ccccc4Br)nn3c2=O)o1	1	0.796	49.1*	20.4	0.509	3.0
CCc1ccccc1N1CC(C(=O)N2Cc3ccccc3CC2C(N)=O)CC1=O (stereo unspecified)	nt	0.865	20.1	13.5	0.799	nt
Cc1csc(NC(=O)c2ccc3nc[nH]c3c2)n1	nt	1.28	3.3	-28.5	0.967	nt
Cc1cc(C)c2c(n1)nn1c(NCCCn3ccnc3)cc(C)nc21	2.3*	nt	nt	nt	nt	-127.7
COc1c(Cl)cc(C(=O)NN)cc1Cl	0.9	1.15	-1.0	-15.1	1.01	6.6
CC(C)c1ccc(NC(=O)NC2CC3CCC(C2)N3Cc2cccs2)cc1 (stereo unspecified)	0.8	1.13	-20.5	-12.6	1.21	20.2
